Test results from ChEMBL document CHEMBL4024790 (J Med Chem, 2018).
One block for each compound: values may come before it.

Assays:
[1] = 1-octanol/phosphate buffer solution partition coefficient, log D of the compound at pH 7.4 after 1 hr by LC-MS/MS method; format: physicochemical
Rattus norvegicus [2] = organism: Rattus norvegicus
[3] = Drug level in rat hepatocytes treated with 4-(azetidin-1-yl)-7-methyl-5-(1-methyl-5-(5-(trifluoromethyl)pyridin-2-yl)-1H-pyrazol-4-yl)imidazo[1,5-f][1,2,4]triazine at 1 to 50 uM after 1 hr by LC-MS/MS analysis; format: ADME, cell-based, Hepatocyte
In short: (§1)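 Rat, dog or human liver microsomes or hepatocytes (P450 0.35–0.5 µM final) incubated with compound at 1, 10 or 50 µM in 100 mM phosphate buffer with 1 mM NADP regenerating system, 37°C for 1 h; quenched with 4 volumes acetonitrile, centrifuged, supernatant evaporated, reconstituted in 5% aqueous acetonitrile and analysed by reversed-phase LC.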

[4] = Drug level in human hepatocytes treated with 4-(azetidin-1-yl)-7-methyl-5-(1-methyl-5-(5-(trifluoromethyl)pyridin-2-yl)-1H-pyrazol-4-yl)imidazo[1,5-f][1,2,4]triazine at 1 to 50 uM after 1 hr by LC-MS/MS analysis; format: ADME, cell-based, Hepatocyte; in short: as §1
[5] = Drug level in dog hepatocytes treated with 4-(azetidin-1-yl)-7-methyl-5-(1-methyl-5-(5-(trifluoromethyl)pyridin-2-yl)-1H-pyrazol-4-yl)imidazo[1,5-f][1,2,4]triazine at 1 to 50 uM after 1 hr by LC-MS/MS analysis; format: ADME, cell-based, Canis lupus familiaris, Hepatocyte; in short: as §1
human MDR1 = experiment: Passive permeability from apical to basolateral side in MDCK cells expressing human MDR1; format: ADME, cell-based, Canis lupus familiaris; settings: dog, read-out: permeability
Liver [6] = experiment: Drug level in rat liver microsomes treated with 4-(azetidin-1-yl)-7-methyl-5-(1-methyl-5-(5-(trifluoromethyl)pyridin-2-yl)-1H-pyrazol-4-yl)imidazo[1,5-f][1,2,4]triazine at 1 to 50 uM after 1 hr by LC-MS/MS analysis; format: ADME, microsome; in short: as §1
Liver [7] = experiment: Drug level in human liver microsomes treated with 4-(azetidin-1-yl)-7-methyl-5-(1-methyl-5-(5-(trifluoromethyl)pyridin-2-yl)-1H-pyrazol-4-yl)imidazo[1,5-f][1,2,4]triazine at 1 to 50 uM after 1 hr by LC-MS/MS analysis; format: ADME, microsome; in short: as §1
Liver [8] = experiment: Drug level in dog liver microsomes treated with 4-(azetidin-1-yl)-7-methyl-5-(1-methyl-5-(5-(trifluoromethyl)pyridin-2-yl)-1H-pyrazol-4-yl)imidazo[1,5-f][1,2,4]triazine at 1 to 50 uM after 1 hr by LC-MS/MS analysis; format: ADME, Canis lupus familiaris, microsome; in short: as §1
[9] = Apparent intrinsic clearance in human liver microsomes; format: ADME, microsome; settings: read-out: CLH(app)
[10] = molecular target: cGMP-specific 3',5'-cyclic phosphodiesterase (Homo sapiens, UniProt O76074); experiment: Inhibition of PDE5A1 (unknwon origin) using [3H]cGMP as substrate after 30 mins by SPA
Rattus norvegicus [11] = experiment: Cardiotoxicity in rat at 5 to 250 mg/kg/day, po up to 15 days by microscopic method; format: toxicity, organism-based; settings: in vivo, 360 h
In short: (§2)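 Exploratory rat toxicity study, oral dosing at 5, 50 and 250 mg/kg/day for up to 15 days, with microscopic examination of heart and vasculature and measurement of plasma and brain exposure.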

Rattus norvegicus [12] = experiment: Toxicity in rat assessed as effect on vasculature at 5 to 250 mg/kg/day, po up to 15 days by microscopic method; format: organism-based; settings: in vivo, 360 h
Brain = experiment: Drug uptake in rat brain at 5 to 250 mg/kg/day, po up to 15 days by microscopic method; format: ADME, organism-based; settings: in vivo, 360 h; in short: as §2
Plasma = experiment: Drug uptake in rat plasma at 5 to 250 mg/kg/day, po up to 15 days by microscopic method; format: ADME, organism-based; settings: in vivo, 360 h; in short: as §2
Canis familiaris = experiment: Cardiotoxicity in dog assessed as arteriopathy in arteries at >= 20 mg/kg/day, po for 14 days by microscopic method; format: toxicity, organism-based, Canis lupus familiaris; settings: in vivo, 336 h

logD at 1 h [1]: 2.9
Compound: Cn1ncc(-c2nn(C)c3ncnc(N4CCC4)c23)c1-c1ccc(C(F)(F)F)cc1
fIC50 (Rattus norvegicus [2]): 11 nM

Drug metabolism [3]: Metabolite_Detected
Drug metabolism [4]: Metabolite_Detected
Drug metabolism [5]: Metabolite_Detected
Papp A→B (human MDR1): 1.1 ×10⁻⁶ cm/s
Drug metabolism (Liver [6]): Metabolite_Detected
Drug metabolism (Liver [7]): Metabolite_Detected
Drug metabolism (Liver [8]): Metabolite_Detected
Compound: Cc1nc(-c2cnn(C)c2-c2ccc(C(F)(F)F)cn2)c2c(NCCC(=O)O)ncnn12

CLint scaled [9]: 93 mL/min/kg
Compound: Cc1nc(-c2cnn(C)c2-c2ccc(C(F)(F)F)cc2)c2c(N3CCC3)ncnn12

Drug metabolism [3]: Metabolite_Detected
Drug metabolism [4]: Metabolite_Detected
Drug metabolism [5]: Metabolite_Detected
Drug metabolism (Liver [6]): Metabolite_Detected
Drug metabolism (Liver [7]): Metabolite_Detected
Drug metabolism (Liver [8]): Metabolite_Detected
Compound: Cc1nc(-c2cnn(C)c2-c2ccc(C(F)(F)F)cn2)c2c(N3CC(O)C3)ncnn12

IC50 [10]: 8.9 nM
Compound: CCCc1nn(C)c2c(=O)nc(-c3cc(S(=O)(=O)N4CCN(CC)CC4)ccc3OCC)[nH]c12

logD at 1 h [1]: 2.8
CLint scaled [9]: 33 mL/min/kg
Compound: CNc1ncnn2c(C)nc(-c3cnn(C)c3-c3ccc(C(F)(F)F)cc3)c12
Activity (Rattus norvegicus [11]): Toxic
Activity (Rattus norvegicus [12]): Toxic

logD at 1 h [1]: 1.7
CLint scaled [9]: 13 mL/min/kg
Compound: Cc1nc(-c2cnn(C)c2-c2ccc(Cl)cn2)c2c(N3CCC3)ncnn12
Activity (Rattus norvegicus [11]): Toxic
Activity (Rattus norvegicus [12]): Toxic

Drug uptake (Brain): Active
Drug uptake (Plasma): Active
logD at 1 h [1]: 1.8
CLint scaled [9]: 9.5 mL/min/kg
Compound: CNc1ncnn2c(C)nc(-c3cnn(C)c3-c3ccc(C(F)(F)F)cn3)c12
Activity (Rattus norvegicus [11]): Non-Toxic
Activity (Rattus norvegicus [12]): Non-Toxic
Activity (Canis familiaris): Toxic
